{"data": "Measurements from different studies", "target": "STE20-like serine/threonine-protein kinase (SLK, Homo sapiens, UniProt Q9H2G2)", "note": "Protocols differ between the studies behind these lines."}
{"SMILES": "Cn1c2c(c3ccc(Cl)c(Cl)c31)C(C#N)C1(CCNCC1)NC2=O (racemic)", "read-out": "thermal stability", "method": "DSF", "tested at": "10 µM", "quantity": "ΔTm", "value": "-0.1 °C"}
{"SMILES": "CC(C)(C)c1nc(-c2cccc(NS(=O)(=O)c3c(F)cccc3F)c2F)c(-c2ccnc(N)n2)s1", "read-out": "enzyme activity", "action": "inhibitor", "method": "radiometric", "tested at": "1 µM", "quantity": "remaining activity", "value": "90%"}
{"SMILES": "CC/C(=N\\NC(=O)NCc1cccc(O)c1)c1ccc(O)c(C)c1O", "read-out": "enzyme activity", "action": "inhibitor", "tested at": "0.1 µM", "quantity": "inhibition", "value": "4%"}
{"SMILES": "Cn1nc(C(=O)NCc2ccc(C(=O)O)cc2)cc1-c1ccc2[nH]ccc2c1", "read-out": "cell-free assay", "method": "competition with immobilised ligand", "tested at": "0.1 µM", "quantity": "remaining binding", "value": "65%"}
{"SMILES": "COc1cc(Nc2c(C#N)cnc3cc(OCCCN4CCN(C)CC4)c(OC)cc23)c(Cl)cc1Cl", "read-out": "cell-free assay", "tested at": "0.5 µM", "quantity": "remaining signal", "value": "21.6%"}
{"SMILES": "Cn1c2c(c3ccc(Cl)c(Cl)c31)C(C#N)C1(CCOCC1)NC2=O (stereo not shown)", "read-out": "thermal stability", "method": "DSF", "tested at": "10 µM", "quantity": "ΔTm", "value": "-0.4 °C"}
{"SMILES": "O=C1Nc2ccc(Cl)cc2C1=Cc1cc(Cl)c(O)c(Cl)c1", "read-out": "cell-free assay", "tested at": "0.5 µM", "quantity": "remaining signal", "value": "95.3%"}
{"SMILES": "O=C1NC(c2ccccn2)Sc2ccccc21 (stereo not shown)", "read-out": "cell-free assay", "method": "competition with immobilised ligand", "tested at": "1 µM", "quantity": "remaining binding", "value": "76%"}
{"SMILES": "COc1cc2nccc(Oc3ccc(NC(=O)Nc4ccc(F)cc4F)c(F)c3)c2cc1OC", "read-out": "thermal stability", "method": "DSF", "tested at": "10 µM", "quantity": "ΔTm", "value": "5 to 10 °C"}
{"SMILES": "COc1cc(-c2cc(-c3ccc(N4CCNCC4)cc3)cnc2C)cc(OC)c1OC", "read-out": "enzyme activity", "action": "inhibitor", "tested at": "0.1 µM", "quantity": "inhibition", "value": "12%"}
{"SMILES": "Cn1c2c(c3ccccc31)C(C#N)C(C)(C)NC2=O (stereo not shown)", "read-out": "thermal stability", "method": "DSF", "tested at": "10 µM", "quantity": "ΔTm", "value": "-0.1 °C"}
{"SMILES": "CN1CCN(c2cnc3c(C4CCN(C(=O)c5ccc(OC(F)(F)F)cc5N)CC4)ncnc3c2)CC1", "read-out": "cell-free assay", "method": "competition with immobilised ligand", "tested at": "1 µM", "quantity": "remaining binding", "value": "96%"}
{"SMILES": "CCN1CCN(Cc2ccc(NC(=O)c3ccc(C)c(Oc4ccnc5[nH]ccc45)c3)cc2C(F)(F)F)CC1", "read-out": "target engagement in cells", "action": "inhibitor", "method": "chemoproteomics", "cells": "Huh-7", "tested at": "1 µM", "quantity": "inhibition", "value": "-70.4%"}
{"SMILES": "CC(C)(O)[C@H]1CC[C@H](Nc2ccc3ncc(-c4cccc(C(F)(F)F)c4)n3n2)CC1", "read-out": "enzyme activity", "action": "inhibitor", "tested at": "1 µM", "quantity": "remaining activity", "value": "71.5%"}
{"SMILES": "CCN(CC)CCNC(=O)c1c(C)[nH]c(/C=C2\\C(=O)Nc3ccc(F)cc32)c1C", "read-out": "cell-free assay", "tested at": "0.5 µM", "quantity": "remaining signal", "value": "63.8%"}
{"SMILES": "Cc1c(C(=O)O)cc(-c2ccc(C3CCNCC3)cc2)c2ccc(-c3ccc(C(F)(F)F)cc3)cc12", "read-out": "binding", "method": "competition with immobilised ligand", "tested at": "1 µM", "quantity": "remaining binding", "value": "100%"}
{"SMILES": "O=C(Nc1cnn(-c2csc(C(=O)NC3COC3)c2)c1)Nc1c(F)cccc1Cl", "read-out": "enzyme activity", "action": "inhibitor", "tested at": "5 µM", "quantity": "remaining activity", "value": "95%"}
{"SMILES": "CNC(=O)c1cc(Oc2ccc(NC(=O)Nc3ccc(Cl)c(C(F)(F)F)c3)cc2)ccn1", "read-out": "cell-free assay", "tested at": "0.5 µM", "quantity": "remaining signal", "value": "96.8%"}
{"SMILES": "CNC(=O)Nc1ccc2c(c1)CC[C@@]21OC(=O)N(CC(=O)N(Cc2ccc(F)cc2)[C@@H](C)C(F)(F)F)C1=O", "read-out": "cell-free assay", "method": "competition with immobilised ligand", "tested at": "1 µM", "quantity": "remaining binding", "value": "82%"}
{"SMILES": "CCOc1cc(-c2nncn2C)ccc1Nc1ncc2cc(C)nc(NCC(C)(C)C)c2n1", "read-out": "cell-free assay", "method": "TR-FRET", "tested at": "1 µM", "quantity": "inhibition", "value": "≤ 15%"}
{"SMILES": "O=C1NC(=O)c2cc(Nc3ccc(F)cc3)c(Nc3ccc(F)cc3)cc21", "read-out": "cell-free assay", "tested at": "0.5 µM", "quantity": "remaining signal", "value": "65.5%"}
{"SMILES": "CC1=C(C#N)C(c2ccc3c(c2)c(NC(=O)c2ccccc2C)nn3C)C(C#N)=C(C)N1", "read-out": "cell-free assay", "method": "competition with immobilised ligand", "tested at": "1 µM", "quantity": "remaining binding", "value": "88%"}
{"SMILES": "Cn1c2c(c3ccc(Cl)c(Cl)c31)C(C#N)C(C)(C)NC2=O (stereo not shown)", "read-out": "thermal stability", "method": "DSF", "tested at": "10 µM", "quantity": "ΔTm", "value": "-0.1 °C"}
{"SMILES": "Nc1cnc(N2CCc3cc(S(=O)(=O)Nc4c(F)cc(Cl)cc4F)cc(N4CCCC4=O)c32)nc1", "read-out": "cell-free assay", "method": "competition with immobilised ligand", "tested at": "1 µM", "quantity": "remaining binding", "value": "100%"}
{"SMILES": "CCN1CCC2(CC1)NC(=O)c1c(c3ccc(Cl)c(Cl)c3n1C)C2C#N (racemic)", "read-out": "thermal stability", "method": "DSF", "tested at": "10 µM", "quantity": "ΔTm", "value": "0.1 °C"}
